The text below walks through data of ChEMBL document CHEMBL6092204, “Synthesis of pyridyl pyrimidine hedgehog signaling pathway inhibitors and their antitumor activity in human pancreatic cancer” (Eur J Med Chem, 2024).

SMILES strings stand for the structures. Calls of active or inactive are those of the source. The rule behind the calls is not given here.

The IC50 is the point on the concentration scale where inhibition reaches its midpoint. A high value points to weaker potency.

Assay [1] is described as follows: Inhibition of Hh signaling pathway in mouse NIH3T3 cells incubated for 48 hrs by Gli luciferase reporter assay. Format: cell-based. As to conditions: NIH3T3, 48 h. The method, boiled down: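 Reporter cells were seeded in 96-well plates, incubated overnight, then treated for 48 h. Lysate luciferase activity was measured with a dual-luciferase system, and firefly signal was normalised to Renilla.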
(In a reporter assay the amount or activity of a reporter protein is the signal.)

For assay [2], the system named is BXPC-3. The assay can be described thus: Induction of apoptosis in human BXPC-3 cells assessed as viable cells at 10 uM incubated for 48 hrs by Annexin V-FITC/PI staining based flow cytometry (reference value: 91.5 %). Format: functional. Conditions: read-out: Activity. A general note: A flow cytometer gives signals particle by particle.
The subject of assay [3] is BXPC-3. As to the kind of experiment: Induction of apoptosis in human BXPC-3 cells assessed as late apoptotic cells at 10 uM incubated for 48 hrs by Annexin V-FITC/PI staining based flow cytometry (reference value: 6.72 %). Type of assay: functional.
Assay [4] has as its system PANC-1. As to the kind of experiment: Induction of apoptosis in human PANC-1 cells assessed as late apoptotic cells at 10 uM incubated for 48 hrs by Annexin V-FITC/PI staining based flow cytometry (reference value: 2.74 %). Type of assay: functional.
In assay [5] the test system is PANC-1. The assay can be described thus: Induction of apoptosis in human PANC-1 cells assessed as early apoptotic cells at 10 uM incubated for 48 hrs by Annexin V-FITC/PI staining based flow cytometry (reference value: 1.88 %). Type of assay: functional.
Assay [6] concerns BXPC-3. The assay can be described thus: Induction of apoptosis in human BXPC-3 cells assessed as early apoptotic cells at 10 uM incubated for 48 hrs by Annexin V-FITC/PI staining based flow cytometry (reference value: 1.11 %). Format: functional.
Assay [7] concerns BxPC-3. As to the kind of experiment: Antitumor activity aginst human BxPC-3 cells xenografted in BALB/c nude mouse assessed as tumor growth inhibition at 15 mg/kg, ip qd for 21 days. As to conditions: time 21.0 day. For orientation: A xenograft is tissue or cells of one species grown in another, often human tumour cells in immunodeficient mice.
The subject of assay [8] is PANC-1. As to the kind of experiment: Induction of apoptosis in human PANC-1 cells assessed as necrotic cells at 10 uM incubated for 48 hrs by Annexin V-FITC/PI staining based flow cytometry (reference value: 2.24 %). Type of assay: functional.
Assay [9] concerns PANC-1. The assay can be described thus: Induction of apoptosis in human PANC-1 cells assessed as viable cells at 10 uM incubated for 48 hrs by Annexin V-FITC/PI staining based flow cytometry (reference value: 93.2 %). Format: functional. As to conditions: read-out: Activity.
The test system of assay [10] is BXPC-3. The assay can be described thus: Induction of apoptosis in human BXPC-3 cells assessed as necrotic cells at 10 uM incubated for 48 hrs by Annexin V-FITC/PI staining based flow cytometry (reference value: 0.71 %). Type of assay: functional.

In turn, `O=C(Nc1cccc(F)c1)c1ccc(Nc2nccc(-c3cccnc3)n2)cc1` gave an IC50 in assay [1] of 15.9 nM. In other words, the double-digit nanomolar range.
Consider `O=C(Nc1cccnc1)c1ccc(Nc2nccc(-c3cccnc3)n2)cc1`, for which 28.1 nM corresponded to half-maximal inhibition in assay [1] (IC50).
In assay [1], `O=C(Nc1ccc(Cl)cc1)c1ccc(Nc2nccc(-c3cccnc3)n2)cc1` displayed a half-inhibitory concentration (IC50) of 24.8 nM.
The molecule `Cc1cccc(NC(=O)c2ccc(Nc3nccc(-c4cccnc4)n3)cc2)c1` registered an IC50 in assay [1] of 13.8 nM.
In turn, `CCOc1ccc(NC(=O)c2ccc(Nc3nccc(-c4cccnc4)n3)cc2)cc1` yielded an IC50 in [1] of 12.2 nM.
In assay [1], `COc1ccc(NC(=O)c2ccc(Nc3nccc(-c4cccnc4)n3)cc2)cc1` registered an IC50 of 14.2 nM.
Same read-out and setting: in the case of `Cc1ccc(NC(=O)c2ccc(Nc3nccc(-c4cccnc4)n3)cc2)cc1F` it was 46.4 nM; in that of `CNCc1ccc(C)c(NC(=O)c2ccc(Nc3nc(-c4ccccc4)c4ccccc4n3)cc2)c1` [BMS-833923], 5.5 nM.
As for `COc1cc(NC(=O)c2ccc(Nc3nccc(-c4cccnc4)n3)cc2)cc(OC)c1`, 29.7 nM corresponded to half-maximal inhibition in assay [1] (IC50).
The same measure, in the same setting: in the case of `O=C(Nc1ccc(N2CCOCC2)c(F)c1)c1ccc(Nc2nccc(-c3cccnc3)n2)cc1` it was 33.5 nM.
`Cc1cc(F)cc(NC(=O)c2ccc(Nc3nccc(-c4cccnc4)n3)cc2)c1`: the IC50 in assay [1] came out at 10.3 nM.
In assay [1], `O=C(Nc1ccc(F)cc1)c1ccc(Nc2nccc(-c3cccnc3)n2)cc1` yielded an IC50 of 35.3 nM.
Consider `CN1CCN(c2ccc(NC(=O)c3ccc(Nc4nccc(-c5cccnc5)n4)cc3)cc2)CC1`, for which it took 4.5 nM to reach half-maximal inhibition in assay [1] (IC50).
`COc1cc(NC(=O)c2ccc(Nc3nccc(-c4cccnc4)n3)cc2)cc(OC)c1OC` returned an IC50 in assay [1] of 18.6 nM.
Still for that read-out and setting: in the case of `COc1ccccc1NC(=O)c1ccc(Nc2nccc(-c3cccnc3)n2)cc1` it was 9.1 nM.
Consider `COc1ccc(NC(=O)c2ccc(Nc3nccc(-c4cccnc4)n3)cc2)cc1OC`, for which the half-inhibitory concentration (IC50) in assay [1] stood at 22.5 nM.
In turn, `Cc1ccccc1NC(=O)c1ccc(Nc2nccc(-c3cccnc3)n2)cc1` had a 50% inhibitory concentration (IC50) in [1] of 14.6 nM.
As for `O=C(Nc1ccc(N2CCOCC2)cc1)c1ccc(Nc2nccc(-c3cccnc3)n2)cc1`, in assay [1], the half-maximal inhibitory concentration (IC50) was determined as 17.3 nM.
`O=C(Nc1cccc(C(F)(F)F)c1)c1ccc(Nc2nccc(-c3cccnc3)n2)cc1` showed a 50% inhibitory concentration (IC50) in [1] of 25.6 nM.
Regarding `CS(=O)(=O)c1ccc(C(=O)Nc2ccc(Cl)c(-c3ccccn3)c2)c(Cl)c1` [VISMODEGIB], the viability at 10 µM with BXPC-3 [2] came out at 90.6%; with PANC-1 [9] it was 91.8%. Besides, the Activity in the assay with BXPC-3 [3] was 7.55%; with PANC-1 [4], 3.3%; with PANC-1 [5], 2.2%; in the assay with BXPC-3 [6] it was 1.05%; in the assay on PANC-1 [8], 2.68%; in the assay on BXPC-3 [10] it was 0.77%. The inhibition result in the assay on BxPC-3 [7] is “Active”. The same molecule yielded an IC50 in [1] of 15.1 nM.
